Rows were chosen to be rich in hits. Some 4.7% of all compounds tested hit in one or more screens of this group.
MrgX1 antagonist – human MrgX1 receptor antagonism, primary screen | hit rate 1.3% among 310,000 | MRGX1-HEK293 calcium flux, Fluo-4, BAM8-22 antagonism; stronger effect = lower value | B-score at 10 µM;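 active means calcium-response B-score plate-corrected more than 3 library SD below zero, starting fluorescence within 5 deviations, no agonist response on first addition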;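 further: peak minus trough fluorescence over baseline after final BAM8-22 challenge near maximal dose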
RGS4 block – inhibitors of human RGS4 | HEK293 M3R/RGS4 inducible, Fluo-4 calcium flux; stronger effect = higher value; triggered by carbachol at its EC20 | AID 463165 | B-score at 10 µM | P49798 | hit rate 0.45% among 310,000;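 active means B-score, a plate-corrected calcium signal, over three deviations above library mean, with baseline fluorescence within five deviations of library mean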;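 further: RGS4 expression induced by doxycycline in cells with stable M3 receptor; B-score is computed from the integrated fluorescence ratio over baseline after carbachol; higher B-score means a larger calcium signal and so more RGS4 inhibition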
Cl transport mod – modulators of human KCC2 chloride dependent transport | hit rate 2.2% among 190,000 | KCC2 cells, thallium flux FluoZin-2 fluorescence | Q9H2X9 | B-score of Tl+ flux slope (higher = more flux/activation; lower = inhibition) at 10 µM;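 active means thallium flux slope and its plate-corrected score both differing from the plate sample mean at a set confidence after two filtering rounds, in either direction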;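 further: slope of fluorescence scaled to starting intensity during 10 to 20 s after thallium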
Target sequence (Q9H2X9 whole entry, looked up): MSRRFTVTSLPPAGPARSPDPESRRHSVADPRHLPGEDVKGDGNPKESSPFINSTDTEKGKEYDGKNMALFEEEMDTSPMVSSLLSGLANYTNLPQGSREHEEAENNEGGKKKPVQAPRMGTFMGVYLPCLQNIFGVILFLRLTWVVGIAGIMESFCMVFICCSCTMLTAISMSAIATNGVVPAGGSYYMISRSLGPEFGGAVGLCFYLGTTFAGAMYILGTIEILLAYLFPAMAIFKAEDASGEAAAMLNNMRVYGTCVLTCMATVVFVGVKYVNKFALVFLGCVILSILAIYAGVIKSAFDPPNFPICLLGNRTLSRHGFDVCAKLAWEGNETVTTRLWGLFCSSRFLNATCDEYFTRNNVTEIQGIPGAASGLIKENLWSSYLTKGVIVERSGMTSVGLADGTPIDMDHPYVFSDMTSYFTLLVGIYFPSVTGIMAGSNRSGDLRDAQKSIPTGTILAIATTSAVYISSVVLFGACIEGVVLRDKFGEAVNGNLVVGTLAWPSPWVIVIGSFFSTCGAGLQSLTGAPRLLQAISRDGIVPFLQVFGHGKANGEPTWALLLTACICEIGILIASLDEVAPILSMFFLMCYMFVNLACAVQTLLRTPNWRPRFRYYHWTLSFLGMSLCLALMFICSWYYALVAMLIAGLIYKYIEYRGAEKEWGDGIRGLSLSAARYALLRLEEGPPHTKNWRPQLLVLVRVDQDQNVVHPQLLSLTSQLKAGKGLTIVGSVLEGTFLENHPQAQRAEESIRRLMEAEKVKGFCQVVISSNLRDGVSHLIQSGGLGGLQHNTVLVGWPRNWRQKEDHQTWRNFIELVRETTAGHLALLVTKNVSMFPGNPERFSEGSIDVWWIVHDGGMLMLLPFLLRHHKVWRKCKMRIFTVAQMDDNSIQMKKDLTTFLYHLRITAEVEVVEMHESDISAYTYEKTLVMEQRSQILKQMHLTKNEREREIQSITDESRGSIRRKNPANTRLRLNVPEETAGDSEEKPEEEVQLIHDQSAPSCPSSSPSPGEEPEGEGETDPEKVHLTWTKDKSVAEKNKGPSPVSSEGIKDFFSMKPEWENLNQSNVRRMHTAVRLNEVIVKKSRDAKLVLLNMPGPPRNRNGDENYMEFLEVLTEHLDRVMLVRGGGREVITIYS
RGS4 pot – RGS4 potentiation or activation. HEK293 M3R/inducible RGS4, carbachol calcium flux Fluo4; stronger effect = lower value. hit rate 0.92% among 310,000. B-score at 10 µM;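 active means B-score of the integrated calcium signal more than 4 SD below the library mean, with starting fluorescence not abnormally high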;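 further: negative B-score means reduced calcium response which marks RGS4 activation or potentiation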
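Reagent: ECmax carbachol challenge; Test system: M3R-expressing HEK293 line, RGS4 induced by doxycycline; Schedule: overnight RGS4 induction, 30 min dye load 37 °C, 20 min compound RT; Detection: calcium dye Fluo4 fluorescence; Read-out: Agonist-evoked peak-minus-minimum fluorescence over baseline, integrated ratio, B score.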
MrgX1 allo act – human MrgX1 positive allosteric modulation, primary screen; Q96LB2; MrgX1-HEK293, Fluo-4 calcium flux, FDSS; stronger effect = higher value; B-score at 10 µM; hit rate 0.63% among 310,000;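 active means plate-corrected calcium response at least 3 library SD above typical, normal starting fluorescence, not activating the receptor alone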;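 further: compound read alongside a low EC10 to EC30 dose of BAM8-22 agonist; peak minus trough fluorescence over baseline measured at the second addition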
MrgX1 ag – human MrgX1 receptor agonism, primary screen. hit rate 0.44% among 310,000. B-score at 10 µM. AID 588627. MrgX1-HEK293 cells, Fluo-4 calcium fluorescence, agonist mode; stronger effect = higher value;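 active means calcium response B-score plate-corrected fluorescence ratio at least 3 library SD, with starting fluorescence B-score inside 5 SD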
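Material – MrgX1-expressing HEK293 cells · Input – 15,000 cells seeded per well · Dosing – compound as first of three additions · Times – overnight seeding, then 1 h dark dye loading · Measured by – kinetic Fluo-4 NW fluorescence of intracellular calcium · Read-out – B-scored fluorescence response ratio · Benchmarks – positive and negative control wells on each plate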
KCC2 sec1 – confirmation of human KCC2 transport modulators. hit rate 15% among 3,700. shares compounds with Cl transport mod. normalised thallium flux (F/F0 slope) at 10 µM. HEK293-KCC2, thallium flux, FluoZin2 fluorescence; stronger effect = higher value. AID 1713;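 active means thallium flux slope above the same plate's solvent-only control mean plus 3 SD; inconclusive means the two replicate wells disagree; inactive means no significant difference from solvent-only control wells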
KCC2 bumet counter – thallium flux despite bumetanide block in KCC2 cells, secondary assay 3; HEK293-KCC2 + bumetanide/ouabain, thallium flux FluoZin2; stronger effect = higher value; shares compounds with Cl transport mod; normalized thallium flux at 10 µM; hit rate 49% among 3,700; AID 1714;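 active means thallium entry rate above the same plate's blocked-transporter control wells by more than 3 SD; inconclusive means the two repeat wells disagree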;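 further: raw slope of fluorescence over initial fluorescence between 10 and 20 s after thallium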
KCC2 secondary2 – KCC2 (human) modulation, second secondary assay. hit rate 23% among 3,700. normalized thallium flux at 10 µM. shares compounds with Cl transport mod. HEK293-KCC2, thallium flux FluoZin2 fluorescence; actives lie on both sides; F/F0 rise rate, 10–20 s post-thallium;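 active means thallium flux slope more than 3 SD above or below the plate's solvent-only control mean, mostly below; inconclusive means the two repeat wells disagreed; inactive means no significant shift from solvent-only controls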;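 further: raw slope with 0.1% DMSO as baseline and bumetanide as block control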
HEK counter1 – parental HEK flux effect, counter-screen; hit rate 46% among 3,700; HEK293 parental cells, thallium flux FluoZin2, ouabain; baseline-ratio fluorescence slope, 10–20 s after thallium; shares compounds with Cl transport mod; thallium flux rate (normalised fluorescence) at 10 µM;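 active means thallium flux rate significantly above the same plate's solvent-only control wells, beyond their mean plus 3 SD; inconclusive means the two replicate wells gave conflicting results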
KCC2 retest ouab – confirmation of human KCC2 modulators with ouabain; raw Tl+ flux slope (below DMSO = inhibition, above = activation) at 10 µM; shares compounds with Cl transport mod; HEK293-KCC2, thallium flux FluoZin2 fluorescence; bidirectional: low = inhibitor, high = activator; hit rate 48% among 3,700;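 active means thallium flux slope beyond 3 SD from same-plate DMSO control mean in most replicates, usually higher, sometimes lower; inconclusive means repeat tests gave conflicting results; inactive means no significant difference from controls in most replicates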;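 further: slope of initial-normalized fluorescence between seconds 10 and 20 after thallium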
HEK293 Tl flux2 – acts in parental HEK cells, second KCC2 counter-screen. AID 1718. HEK293 parental, thallium flux FluoZin-2 fluorescence slope. hit rate 33% among 3,700. shares compounds with Cl transport mod. thallium flux slope at 10 µM;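 active means thallium flux slope above the same plate's solvent-control mean plus 3 SD in both duplicate wells; inconclusive means duplicate wells that disagreed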;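 further: run without ouabain in cells lacking the KCC2 cotransporter; slope of fluorescence scaled to its starting value between 10 and 20 s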
Active calls of the source: *.

Results for O=C(NCCc1ccccc1)C(=O)NCC1CCCO1 (configuration not stated) ?
MrgX1 antagonist: inactive; RGS4 block: inactive; RGS4 pot: inactive; MrgX1 allo act: inactive; MrgX1 ag: inactive; KCC2 sec1: 0.011; KCC2 bumet counter: 0.0082*; KCC2 secondary2: 0.036; HEK counter1: 0.008; KCC2 retest ouab: 0.022; HEK293 Tl flux2: 0.012*

What do the screens show for `COc1cc(C(=O)NCCCOC(C)C)ccc1OC1CCN(C(C)=O)CC1`?
MrgX1 antagonist: inactive; RGS4 block: inactive; RGS4 pot: inactive; MrgX1 allo act: inactive; MrgX1 ag: inactive

How did c1cncc(-c2nnc(SCc3cccc4ccccc34)o2)c1 do in these assays?
MrgX1 antagonist: inactive; RGS4 block: inactive; Cl transport mod: -4.3*; RGS4 pot: inactive; MrgX1 allo act: inactive; MrgX1 ag: inactive; KCC2 sec1: 0.0087; KCC2 bumet counter: 0.0064; KCC2 secondary2: 0.029; HEK counter1: 0.0064; KCC2 retest ouab: 0.02; HEK293 Tl flux2: 0.0092

Results for Cc1ccc(C)c(-c2csc(NC(=O)C3=COCCO3)n2)c1 ?
MrgX1 antagonist: inactive; RGS4 block: inactive; RGS4 pot: inactive; MrgX1 allo act: inactive; MrgX1 ag: inactive

How did CC1CCN(C(=O)COc2ncnc3ccccc23)CC1 do in these assays?
MrgX1 antagonist: inactive; RGS4 block: inactive; Cl transport mod: -0.032; RGS4 pot: inactive; MrgX1 allo act: inactive; MrgX1 ag: inactive

Results for CC(=O)Nc1ccc(NC(=O)c2ccnn2C)cc1 ?
MrgX1 antagonist: inactive; RGS4 block: inactive; RGS4 pot: inactive; MrgX1 allo act: inactive; MrgX1 ag: inactive

How did C=CCNC(=S)Nc1sc2c(c1C(N)=O)CCCC2 do in these assays?
MrgX1 antagonist: inactive; RGS4 block: inactive; Cl transport mod: 8.3*; RGS4 pot: inactive; MrgX1 allo act: inactive; MrgX1 ag: inactive; KCC2 sec1: 0.01; KCC2 bumet counter: 0.014*; KCC2 secondary2: 0.032; HEK counter1: 0.012*; KCC2 retest ouab: 0.028*; HEK293 Tl flux2: 0.011*

Results for Cc1ccc(C(=O)N2CCC(Cc3ccccc3)CC2)cc1[N+](=O)[O-] ?
MrgX1 antagonist: inactive; RGS4 block: inactive; Cl transport mod: -5.7*; RGS4 pot: inactive; MrgX1 allo act: inactive; MrgX1 ag: inactive; KCC2 sec1: 0.008; KCC2 bumet counter: inconclusive; KCC2 secondary2: 0.034; HEK counter1: 0.0034; KCC2 retest ouab: 0.014*; HEK293 Tl flux2: 0.011

How did COc1cc(OC)c(C2=NOC(C(=O)N3CCc4ccccc4C3)C2)cc1Cl (configuration not stated) do in these assays?
MrgX1 antagonist: inactive; RGS4 block: inactive; Cl transport mod: -3.2*; RGS4 pot: inactive; MrgX1 allo act: inactive; MrgX1 ag: inactive; KCC2 sec1: 0.0057; KCC2 bumet counter: 0.0039; KCC2 secondary2: 0.024*; HEK counter1: 0.0074; KCC2 retest ouab: inconclusive; HEK293 Tl flux2: 0.0092

What do the screens show for `CC(NC(=O)COC(=O)CC(c1ccccc1)c1ccccc1)c1ccccc1` (configuration not stated)?
MrgX1 antagonist: inactive; RGS4 block: inactive; Cl transport mod: -4.7*; RGS4 pot: inactive; MrgX1 allo act: inactive; MrgX1 ag: inactive; KCC2 sec1: 0.008; KCC2 bumet counter: 0.0037; KCC2 secondary2: 0.027; HEK counter1: 0.0053*; KCC2 retest ouab: 0.018; HEK293 Tl flux2: inconclusive

Results for O=C(NCc1ccccc1)c1sc(=S)n2c1[nH]c(=O)c1ccccc12 ?
MrgX1 antagonist: inactive; RGS4 block: inactive; Cl transport mod: 20*; RGS4 pot: inactive; MrgX1 allo act: inactive; MrgX1 ag: 51*; KCC2 sec1: 0.0053; KCC2 bumet counter: 0.065*; KCC2 secondary2: inconclusive; HEK counter1: 0.056*; KCC2 retest ouab: 0.054*; HEK293 Tl flux2: 0.045*

Results for Cc1ccc(N(CC(O)CN2C(=O)NC(C)(C)C2=O)S(=O)(=O)c2ccc([N+](=O)[O-])cc2)cc1 (configuration not stated) ?
MrgX1 antagonist: inactive; RGS4 block: inactive; RGS4 pot: inactive; MrgX1 allo act: inactive; MrgX1 ag: inactive

How did C=CCn1c(SCCCc2ccccc2)nc2c1c(=O)[nH]c(=O)n2C do in these assays?
MrgX1 antagonist: inactive; RGS4 block: inactive; Cl transport mod: -3.7*; RGS4 pot: inactive; MrgX1 allo act: inactive; MrgX1 ag: inactive; KCC2 sec1: 0.0073; KCC2 bumet counter: 0.0044; KCC2 secondary2: 0.033; HEK counter1: inconclusive; KCC2 retest ouab: 0.019; HEK293 Tl flux2: 0.01

Results for CCn1c(=O)c2c(nc3n2CCCN3CCc2ccc(OC)c(OC)c2)n(C)c1=O ?
MrgX1 antagonist: inactive; RGS4 block: inactive; RGS4 pot: inactive; MrgX1 allo act: inactive; MrgX1 ag: inactive

How did CC(Sc1nnc2ccccn12)C(=O)Nc1ccc2c(c1)OCCO2 (configuration not stated) do in these assays?
MrgX1 antagonist: inactive; RGS4 block: inactive; RGS4 pot: inactive; MrgX1 allo act: inactive; MrgX1 ag: inactive; KCC2 sec1: 0.0065; KCC2 bumet counter: 0.005; KCC2 secondary2: 0.031; HEK counter1: 0.008; KCC2 retest ouab: 0.019; HEK293 Tl flux2: 0.01

Results for COc1ccc(CNC(=O)CSc2nccn(-c3ccc(F)c(F)c3)c2=O)cc1 ?
MrgX1 antagonist: inactive; RGS4 block: inactive; RGS4 pot: inactive; MrgX1 allo act: inactive; MrgX1 ag: inactive

Screening results as filed in PubChem BioAssay.
